Source: ChEMBL document CHEMBL5712092, “NeuroD1 Dictates Tumor Cell Differentiation in Medulloblastoma” (Cell Rep, 2020)
Activity calls are given as the source filed them. No cut-off for these calls is given here.

Key:
[1] = tested on: Cerebellar granule neurone; experiment: Antiproliferative activity in wild-type mouse SmoA1-expressing cerebellar granule neurone cells at P7 at 2 uM for 48h by immunocytochemistry analysis; format: functional, cell-based
Summary of the method: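 Cerebellar granule neuron precursors from wild-type pups were infected with SmoA1-GFP lentivirus. 48 h after infection they were treated with inhibitor at 2 μM for 48 h, with DMSO as control. Proliferation was scored as the percentage of EdU+ cells among infected cells by immunostaining.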

[2] = Toxicity in CB17/SCID mouse xenografted with human medulloblastoma cells asessed as body weight loss at 100 mg/kg po, administered once a day; format: organism-based; conditions: in vivo
Medulloblastoma cell [3] = experiment: Induction of cell differentiation activity in human medulloblastoma cells xenografted in CB17/SCID mouse assessed as increase in NeuN expression at 50 mg/kg po, administered once a day by immunocytochemistry analysis; format: functional, organism-based
[4] = Toxicity in CB17/SCID mouse xenografted with human medulloblastoma cells asessed as body weight loss at 50 mg/kg po, administered once a day; format: organism-based; conditions: in vivo
Medulloblastoma cell [5] = experiment: Antitumor activity in human medulloblastoma cells xenografted in CB17/SCID mouse at 100 mg/kg po, administered once a day; format: functional, organism-based
Mus musculus = experiment: Antitumor activity in human medulloblastoma cells xenografted in CB17/SCID mouse assessed as increase in NeuroD1 expression at 50 mg/kg po, administered once a day by Western blot analysis; format: functional, organism-based
Medulloblastoma cell [6] = experiment: Increase of apoptosis in human medulloblastoma cells xenografted in CB17/SCID mouse assessed as cleaved caspase-3 expression at 100 mg/kg po, administered once a day by immunocytochemistry analysis; format: functional, organism-based
Medulloblastoma cell [7] = experiment: Antitumor activity in human medulloblastoma cells xenografted in CB17/SCID mouse assessed as decrease in Ki67+ cells at 50 mg/kg po, administered once a day by immunocytochemistry analysis; format: functional, organism-based
Medulloblastoma cell [8] = experiment: Increase of apoptosis in human medulloblastoma cells xenografted in CB17/SCID mouse assessed as cleaved caspase-3 expression at 50 mg/kg po, administered once a day by immunocytochemistry analysis; format: functional, organism-based
Medulloblastoma cell [9] = experiment: Antiproliferative activity in Ptch1-deficient mouse medulloblastoma cell after 48 hrs by CCK-8 assay; format: functional, cell-based
Summary of the method: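 MB cells from tumors of 30-week-old Ptch1+/− mice, dissociated by papain digestion and purified on a 35%/65% Percoll gradient. Cells were treated with a range of inhibitor concentrations for 48 h and viability was read by CCK8 assay. IC50 was taken as the concentration giving 50% inhibition of viability.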

Medulloblastoma cell [10] = experiment: Upregulation in NeuroD1 protein expression in human medulloblastoma cell by Western blot analysis; format: functional, cell-based
Medulloblastoma cell [11] = experiment: Induction of cell differentiation activity in human medulloblastoma cell assessed as increase in p27/Kip1+ cells at 1 uM after 48 hrs by immunocytochemistry analysis; format: functional, cell-based
Summary of the method: (§1)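 Cultured MB cells were exposed to inhibitor at 1 μM for 48 h, with DMSO as the vehicle control. Cells were pulsed with BrdU for 2 h, then immunostained for BrdU (proliferation) or p27/Kip1 (differentiation), with DAPI nuclear counterstain. Read-out was the percentage of positive cells.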

Medulloblastoma cell [12] = experiment: Induction of cell differentiation activity in human medulloblastoma cells xenografted in CB17/SCID mouse assessed as increase in NeuN expression at 100 mg/kg po, administered once a day by immunocytochemistry analysis; format: functional, organism-based
Medulloblastoma cell [13] = experiment: Antiproliferative activity in human medulloblastoma cell assessed as decrease in BrdU+ cells at 1 uM after 48 hrs by immunocytochemistry analysis relative to vehicle control; format: functional, cell-based; summary of the method: as §1
Medulloblastoma cell [14] = experiment: Antitumor activity in human medulloblastoma cells xenografted in CB17/SCID mouse assessed as increase in NeuroD1 expression at 100 mg/kg po, administered once a day by Western blot analysis; format: functional, organism-based
Medulloblastoma cell [15] = experiment: Antitumor activity in human medulloblastoma cells xenografted in CB17/SCID mouse assessed as decrease in Ki67+ cells at 100 mg/kg po, administered once a day by immunocytochemistry analysis; format: functional, organism-based
Medulloblastoma cell [16] = experiment: Antitumor activity in human medulloblastoma cells xenografted in CB17/SCID mouse at 50 mg/kg po, administered once a day; format: functional, organism-based

| IC50 (Medulloblastoma cell [9]) | Compound | Activity [1] | Activity [2] | Activity (Medulloblastoma cell [3]) | Activity [4] | Activity (Medulloblastoma cell [5]) | Activity (Mus musculus) | Activity (Medulloblastoma cell [6]) | Activity (Medulloblastoma cell [7]) | Activity (Medulloblastoma cell [8]) | Activity (Medulloblastoma cell [10]) | Activity (Medulloblastoma cell [11]) | Activity (Medulloblastoma cell [12]) | Activity (Medulloblastoma cell [13]) | Activity (Medulloblastoma cell [14]) | Activity (Medulloblastoma cell [15]) | Activity (Medulloblastoma cell [16]) |
| --- | --- | --- | --- | --- | --- | --- | --- | --- | --- | --- | --- | --- | --- | --- | --- | --- | --- |
| 2.08 µM | CCCc1cc(C)[nH]c(=O)c1CNC(=O)c1cc(-c2ccc(N3CCN(C(C)C)CC3)nc2)cc2c1cnn2C(C)C | Active | Non-Toxic | Active | Non-Toxic | Active | Active | Active | Active | Active | Active | Active | Active | Active | Active | Active | Active |
| 4.64 µM | CC[C@H](C)n1cc(C)c2c(C(=O)NCc3c(C)cc(C)[nH]c3=O)cc(-c3ccc(N4CCNCC4)nc3)cc21 [GSK2816126] | Active | Non-Toxic | Active | Non-Toxic | Active | Active | Active | Active | Active | Active | Active | Active | Active | Active | Active | Active |
| 8.74 µM | CCN(c1cc(-c2ccc(CN3CCOCC3)cc2)cc(C(=O)NCc2c(C)cc(C)[nH]c2=O)c1C)C1CCOCC1 [TAZEMETOSTAT] | Active | Non-Toxic | Active | Non-Toxic | Active | Active | Active | Active | Active | Active | Active | Active | Active | Active | Active | Active |
